Test [1] relates to MC3T3-E1 osteoblast-like cells. In kind it is cell-based, mouse. Particulars: for enhancement in the level of MC3T3 osteoprogenitor cell attachment: coating concentration as low as 1 μM; for enhancement in the level of MC3T3 osteoprogenitor cell attachment / EC50 / level of MC3T3 cell attachment: Fig. 2; for EC50: read-out: half-maximal effect on MC3T3 cell attachment, peptide solution phase (coating) concentration, 30,000 cells/well, serum-free, 2 h, 37°C; for maximal increase of MC3T3 cell attachment: solution phase concentrations as high as 50 – 200 μM, control = uncoated wells. The method, boiled down:
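Non-tissue-culture 96-well polystyrene was coated overnight with peptide solutions, washed, aftercoated with BSA and washed again; uncoated wells served as control. MC3T3-E1 cells were grown in MEM-α with 5% FBS and 5% NCS, then plated at 30,000 cells/well in serum-free medium for 2 h at 37°C. After three PBS washes, attachment was quantified by hexosaminidase activity as % of control. Mean ± SEM, ≥3 independent cultures.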

The test system of test [2] is MC3T3-E1 osteoblast-like cells. To be noted: osteogenic cell attachment; cited from earlier work.
Test [3] has as its system MC3T3 cells (RGD-binding integrin receptors). In kind it is cell-based, mouse. Particulars: for residual MC3T3 cell attachment activity after preincubating cells with RGD: 30 min preincubation, 25 μM peptide coating concentration, Fig. 4A; for cell attachment activity remaining after preincubating cells with RGD: mean ± S.E, N = 5-6. Summed up: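 MC3T3 cells were preincubated in tubes for 30 min with RGD tripeptide (up to 500 μM) in serum-free medium with 0.1% BSA. FBS was then added to 10% v/v, and cells were pelleted (600 × g, 5 min) and washed twice. Cells were plated at 30,000/well on BSA-aftercoated polystyrene wells coated with 25 μM peptide for 2 h at 37°C. Attachment was read by hexosaminidase activity, as % of no-RGD control.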

Test [4] deals with MG63 human osteoblast-like cells. In kind it is cell-based. To be noted: over the range of surface concentrations shown for P3 in Fig. 3; mean ± S.E; N = at least 6. Summed up: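 MG63 cells grown in MEM plus NEAA with heat-inactivated 10% FBS. 96-well non-tissue-culture polystyrene plates were coated with peptide, washed, aftercoated with BSA and washed; uncoated plates served as control. Cells were seeded at 30,000/well in serum-free medium for 2 h at 37°C, washed three times with PBS, and counted by hexosaminidase activity as percent of control. Adsorbed peptide was quantified by micro BCA at 562 nm.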

The values that follow come from publication PMC4102602 (European journal of oral sciences, 2013).

Read-outs that look alike come from different tables or passages of the source.

Regarding hBSP peptide 278-293 [P3], in test [1], the “enhancement in the level of MC3T3 osteoprogenitor cell attachment” value is recorded as “several-fold” and the EC50 was roughly 1000 nM. The “attachment potency greater than that of peptide P2 (281-290)” value in test [2] was 1-2 orders of magnitude. Further, the “residual MC3T3 cell attachment activity after preincubating cells with RGD” value (shortened to “residual MC3T3 cell attachment activity”) in test [3] (500 μM RGD) is listed as 10-20 % of control.
Consider hBSP peptide 281-293 [DB1], for which, in test [1], the “maximal increase of MC3T3 cell attachment” value is reported as 150-300 % of control. In addition, in test [4], the “maximal percentage increase in the attachment of MG63 cells” value (shortened to “maximal percentage increase”) amounted to 371 ± 21%. For the same substance, the “residual MC3T3 cell attachment activity” value in test [3] (500 μM RGD) was 10-20 % of control.
With hBSP peptide 279-292 [DB5], in test [1], the “maximal increase of MC3T3 cell attachment” value is 150-300 % of control.
hBSP peptide 278-292 [DB4]: the “level of MC3T3 cell attachment” value in test [1] (1 μM coating solution) is recorded as 380 % of control; in test [1] (10 μM coating solution, % of control) it was 540%; in test [1] (50 μM coating solution, % of control), 590%; in test [1] (100 μM coating solution, % of control) it was 670%; in test [1] (200 μM coating solution, % of control), 710%. Besides, in test [1], the “enhancement in the level of MC3T3 osteoprogenitor cell attachment” value is “several-fold”. The EC50 in test [1] was roughly 1000 nM. The “maximal percentage increase” value in test [4] was 731 ± 100%. Moreover, the “cell attachment activity remaining after preincubating cells with RGD” value in test [3] (1 μM RGD, MC3T3 cells) came out at 28 ± 10%; in test [3] (500 μM RGD, MC3T3 cells), 14 ± 9%.
For arg-gly-asp [RGD, reference compound], the “block of the attachment of cells to the hBSP peptides” value in test [3] (soluble RGD, MC3T3 cells) is recorded as 80-90%.
In the case of BSP peptide 278-302 [P4], in test [2], the “attachment potency greater than that of peptide P2 (281-290)” value was 1-2 orders of magnitude.
Turning to hBSP peptide 278-290 [DB2], the “maximal percentage increase” value in test [4] came out at 422 ± 41%. Moreover, the “residual MC3T3 cell attachment activity” value in test [3] (500 μM RGD) is given as 10-20 % of control.
Take hBSP peptide 279-293 [DB3]: the “maximal percentage increase” value in test [4] was found to be 228 ± 14%.
